Source: ChEMBL document CHEMBL1921735, “Antibacterial optimization of 4-aminothiazolyl analogues of the natural product GE2270 A: identification of the cycloalkylcarboxylic acids” (J Med Chem, 2011)
Values after ≈ are worked out from the molar mass of the structure shown. Active and inactive are the calls of the source.

Tests used:
Enterococcus faecium = experiment: Antibacterial activity against Enterococcus faecium 7130724 by CLSI M07-A8 method; type: functional
How it was run: (§1)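 Broth microdilution MIC run per CLSI M07-A8 (2009).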

Streptococcus pneumoniae = experiment: Antibacterial activity against Streptococcus pneumoniae by CLSI M07-A8 method; type: functional, organism-based; how it was run: as §1
Staphylococcus aureus [1] = experiment: Antibacterial activity against methicillin-resistant Staphylococcus aureus isolate A4.018 by CLSI M07-A8 method; type: functional
Streptococcus pyogenes = experiment: Antibacterial activity against Streptococcus pyogenes ATCC BAA-595 by CLSI M07-A8 method; type: functional; how it was run: as §1
Staphylococcus aureus [2] = experiment: Antibacterial activity against GE2270-A-resistant Staphylococcus aureus harboring tufA G258D mutant gene by CLSI M07-A8 method; type: functional
Enterococcus faecalis = experiment: Antibacterial activity against Enterococcus faecalis ATCC 29212 by CLSI M07-A8 method; type: functional; how it was run: as §1

| Structure (SMILES) | MIC (Enterococcus faecium) [µg/mL] | Activity (Streptococcus pneumoniae) | MIC (Staphylococcus aureus [1]) [µg/mL] | MIC (Streptococcus pyogenes) [µg/mL] | MIC (Staphylococcus aureus [2]) [µg/mL] | MIC (Enterococcus faecalis) [µg/mL] | Activity (Staphylococcus aureus [2]) |
| --- | --- | --- | --- | --- | --- | --- | --- |
| CNC(=O)C[C@@H]1NC(=O)c2csc(n2)-c2ccc(-c3nc(NS(N)(=O)=O)cs3)nc2-c2csc(n2)-c2csc(n2)[C@H]([C@@H](O)c2ccccc2)NC(=O)CNC(=O)c2nc(sc2COC)[C@H](C(C)C)NC(=O)c2nc1sc2C | 4 (≈ 3.4 µM) | Active | 4 (≈ 3.4 µM) | > 32 | > 32 | 2 (≈ 1.7 µM) | – |
| CNC(=O)C[C@@H]1NC(=O)c2csc(n2)-c2ccc(-c3nc(NC(=O)C45CCC(C(=O)O)(CC4)CC5)cs3)nc2-c2csc(n2)-c2csc(n2)[C@H]([C@@H](O)c2ccccc2)NC(=O)CNC(=O)c2nc(sc2COC)[C@H](C(C)C)NC(=O)c2nc1sc2C | 0.25 (≈ 0.196 µM) | Active | 0.25 (≈ 0.196 µM) | 4 (≈ 3.13 µM) | – | 0.125 (≈ 0.0979 µM) | – |
| CNC(=O)C[C@@H]1NC(=O)c2csc(n2)-c2ccc(-c3nc(NC(=O)OC4CC(C)(C)NC(C)(C)C4)cs3)nc2-c2csc(n2)-c2csc(n2)[C@H]([C@@H](O)c2ccccc2)NC(=O)CNC(=O)c2nc(sc2COC)[C@H](C(C)C)NC(=O)c2nc1sc2C | 0.5 (≈ 0.391 µM) | Active | 1 (≈ 0.781 µM) | 8 (≈ 6.25 µM) | – | 1 (≈ 0.781 µM) | inactive |
| CNC(=O)C[C@@H]1NC(=O)c2csc(n2)-c2ccc(-c3nc(NC(=O)OCC(C)(C)N)cs3)nc2-c2csc(n2)-c2csc(n2)[C@H]([C@@H](O)c2ccccc2)NC(=O)CNC(=O)c2nc(sc2COC)[C@H](C(C)C)NC(=O)c2nc1sc2C | 1 (≈ 0.825 µM) | Active | 2 (≈ 1.65 µM) | 8 (≈ 6.6 µM) | – | 1 (≈ 0.825 µM) | inactive |
| CNC(=O)C[C@@H]1NC(=O)c2csc(n2)-c2ccc(-c3nc(NC(=O)CC(=O)O)cs3)nc2-c2csc(n2)-c2csc(n2)[C@H]([C@@H](O)c2ccccc2)NC(=O)CNC(=O)c2nc(sc2COC)[C@H](C(C)C)NC(=O)c2nc1sc2C | 2 (≈ 1.69 µM) | Active | 1 (≈ 0.846 µM) | 8 (≈ 6.77 µM) | – | 1 (≈ 0.846 µM) | inactive |
| CNC(=O)C[C@@H]1NC(=O)c2csc(n2)-c2ccc(-c3nc(-n4cnc(C(=O)O)c4)cs3)nc2-c2csc(n2)-c2csc(n2)[C@H]([C@@H](O)c2ccccc2)NC(=O)CNC(=O)c2nc(sc2COC)[C@H](C(C)C)NC(=O)c2nc1sc2C | > 32 | Active | 4 (≈ 3.36 µM) | > 32 | > 32 | 4 (≈ 3.36 µM) | – |
| CNC(=O)C[C@@H]1NC(=O)c2csc(n2)-c2ccc(-c3nc(NC(=O)O[C@H]4C[C@@H](C(=O)O)C[C@@H]4N)cs3)nc2-c2csc(n2)-c2csc(n2)[C@H]([C@@H](O)c2ccccc2)NC(=O)CNC(=O)c2nc(sc2COC)[C@H](C(C)C)NC(=O)c2nc1sc2C | 4 (≈ 3.16 µM) | Active | 2 (≈ 1.58 µM) | 2 (≈ 1.58 µM) | – | 1 (≈ 0.789 µM) | – |
| CNC(=O)C[C@@H]1NC(=O)c2csc(n2)-c2ccc(-c3nc(NC(=O)[C@H]4CC[C@@H](C(=O)O)CC4)cs3)nc2-c2csc(n2)-c2csc(n2)[C@H]([C@@H](O)c2ccccc2)NC(=O)CNC(=O)c2nc(sc2COC)[C@H](C(C)C)NC(=O)c2nc1sc2C | 0.25 (≈ 0.2 µM) | Active | 0.25 (≈ 0.2 µM) | 4 (≈ 3.2 µM) | – | 0.125 (≈ 0.1 µM) | – |
| CNC(=O)C[C@@H]1NC(=O)c2csc(n2)-c2ccc(-c3nc(NC(=O)CC[C@H](N)C(=O)O)cs3)nc2-c2csc(n2)-c2csc(n2)[C@H]([C@@H](O)c2ccccc2)NC(=O)CNC(=O)c2nc(sc2COC)[C@H](C(C)C)NC(=O)c2nc1sc2C | > 32 | Active | > 32 | > 32 | – | > 32 | inactive |
| CNC(=O)C[C@@H]1NC(=O)c2csc(n2)-c2ccc(-c3nc(NC(=O)OC(C)(C)C)cs3)nc2-c2csc(n2)-c2csc(n2)[C@H]([C@@H](O)c2ccccc2)NC(=O)CNC(=O)c2nc(sc2COC)[C@H](C(C)C)NC(=O)c2nc1sc2C | > 128 | Active | > 128 | > 128 | > 32 | > 128 | – |
| CNC(=O)C[C@@H]1NC(=O)c2csc(n2)-c2ccc(-c3nc(NS(C)(=O)=O)cs3)nc2-c2csc(n2)-c2csc(n2)[C@H]([C@@H](O)c2ccccc2)NC(=O)CNC(=O)c2nc(sc2COC)[C@H](C(C)C)NC(=O)c2nc1sc2C | 4 (≈ 3.41 µM) | Active | 2 (≈ 1.7 µM) | > 32 | > 32 | 2 (≈ 1.7 µM) | – |
| CNC(=O)C[C@@H]1NC(=O)c2csc(n2)-c2ccc(-c3nc(NC(=O)NCCC(=O)O)cs3)nc2-c2csc(n2)-c2csc(n2)[C@H]([C@@H](O)c2ccccc2)NC(=O)CNC(=O)c2nc(sc2COC)[C@H](C(C)C)NC(=O)c2nc1sc2C | 2 (≈ 1.65 µM) | Active | 1 (≈ 0.825 µM) | 8 (≈ 6.6 µM) | > 32 | 1 (≈ 0.825 µM) | – |
| CNC(=O)C[C@@H]1NC(=O)c2csc(n2)-c2ccc(-c3nc(C4=N[C@H](C(=O)N5CCC[C@H]5C(N)=O)CO4)cs3)nc2-c2csc(n2)-c2csc(n2)[C@H]([C@@H](O)c2ccccc2)NC(=O)CNC(=O)c2nc(sc2COC)[C@H](C(C)C)NC(=O)c2nc1sc2C | 0.25 (≈ 0.194 µM) | Active | 0.25 (≈ 0.194 µM) | 1 (≈ 0.775 µM) | – | 0.5 (≈ 0.387 µM) | – |
| CNC(=O)C[C@@H]1NC(=O)c2csc(n2)-c2ccc(-c3nc(NC(=O)c4ccnc(C(=O)O)c4)cs3)nc2-c2csc(n2)-c2csc(n2)[C@H]([C@@H](O)c2ccccc2)NC(=O)CNC(=O)c2nc(sc2COC)[C@H](C(C)C)NC(=O)c2nc1sc2C | 8 (≈ 6.42 µM) | Active | 8 (≈ 6.42 µM) | > 32 | – | 2 (≈ 1.61 µM) | – |
| CNC(=O)C[C@@H]1NC(=O)c2csc(n2)-c2ccc(-c3nc(NC(=O)O[C@H]4CC[C@@H](C(=O)O)CC4)cs3)nc2-c2csc(n2)-c2csc(n2)[C@H]([C@@H](O)c2ccccc2)NC(=O)CNC(=O)c2nc(sc2COC)[C@H](C(C)C)NC(=O)c2nc1sc2C | 0.125 (≈ 0.0987 µM) | Active | 0.125 (≈ 0.0987 µM) | 1 (≈ 0.79 µM) | – | 0.125 (≈ 0.0987 µM) | – |
| CNC(=O)C[C@@H]1NC(=O)c2csc(n2)-c2ccc(-c3nc(NC(=O)O[C@H]4C[C@H](C(=O)O)C4)cs3)nc2-c2csc(n2)-c2csc(n2)[C@H]([C@@H](O)c2ccccc2)NC(=O)CNC(=O)c2nc(sc2COC)[C@H](C(C)C)NC(=O)c2nc1sc2C | 0.06 (≈ 0.0484 µM) | Active | 0.125 (≈ 0.101 µM) | 2 (≈ 1.61 µM) | – | 0.06 (≈ 0.0484 µM) | – |
| CNC(=O)C[C@@H]1NC(=O)c2csc(n2)-c2ccc(-c3nc(NC(=O)c4ccc(C(=O)O)nc4)cs3)nc2-c2csc(n2)-c2csc(n2)[C@H]([C@@H](O)c2ccccc2)NC(=O)CNC(=O)c2nc(sc2COC)[C@H](C(C)C)NC(=O)c2nc1sc2C | 8 (≈ 6.42 µM) | Active | 4 (≈ 3.21 µM) | > 32 | – | 4 (≈ 3.21 µM) | – |
| CNC(=O)C[C@@H]1NC(=O)c2csc(n2)-c2ccc(-c3nc(NC(=O)c4ccc(C(=O)O)cc4)cs3)nc2-c2csc(n2)-c2csc(n2)[C@H]([C@@H](O)c2ccccc2)NC(=O)CNC(=O)c2nc(sc2COC)[C@H](C(C)C)NC(=O)c2nc1sc2C | 0.125 (≈ 0.1 µM) | Active | 0.125 (≈ 0.1 µM) | 4 (≈ 3.21 µM) | – | 0.125 (≈ 0.1 µM) | – |
| CNC(=O)C[C@@H]1NC(=O)c2csc(n2)-c2ccc(-c3nc(NC(=O)[C@H]4CC[C@@H]4C(=O)O)cs3)nc2-c2csc(n2)-c2csc(n2)[C@H]([C@@H](O)c2ccccc2)NC(=O)CNC(=O)c2nc(sc2COC)[C@H](C(C)C)NC(=O)c2nc1sc2C | 0.5 (≈ 0.409 µM) | Active | 0.25 (≈ 0.205 µM) | 4 (≈ 3.27 µM) | – | 0.25 (≈ 0.205 µM) | – |
| CNC(=O)C[C@@H]1NC(=O)c2csc(n2)-c2ccc(-c3nc(NC(=O)[C@H]4CC[C@@H](C(=O)O)C4)cs3)nc2-c2csc(n2)-c2csc(n2)[C@H]([C@@H](O)c2ccccc2)NC(=O)CNC(=O)c2nc(sc2COC)[C@H](C(C)C)NC(=O)c2nc1sc2C | 0.25 (≈ 0.202 µM) | Active | 0.25 (≈ 0.202 µM) | 4 (≈ 3.23 µM) | – | 0.25 (≈ 0.202 µM) | – |
